High-throughput results: PubChem BioAssay, several laboratories
NPY Y1 blocker: antagonists of human neuropeptide Y receptor Y1. inhibition, % at 3.6 µM. actives 1% (n = 200,000). AID 1040. HEK293-CNG Y1 cells, membrane potential fluorescence; NPY at EC95, then isoproterenol. P25929;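 active means inhibition above the campaign mean inhibition of all tested compounds plus 3 SD, cut at about 20% in these data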;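 further: 0% = DMSO wells given NPY plus isoproterenol and 100% = isoproterenol alone without NPY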
Target sequence (P25929 whole entry, looked up): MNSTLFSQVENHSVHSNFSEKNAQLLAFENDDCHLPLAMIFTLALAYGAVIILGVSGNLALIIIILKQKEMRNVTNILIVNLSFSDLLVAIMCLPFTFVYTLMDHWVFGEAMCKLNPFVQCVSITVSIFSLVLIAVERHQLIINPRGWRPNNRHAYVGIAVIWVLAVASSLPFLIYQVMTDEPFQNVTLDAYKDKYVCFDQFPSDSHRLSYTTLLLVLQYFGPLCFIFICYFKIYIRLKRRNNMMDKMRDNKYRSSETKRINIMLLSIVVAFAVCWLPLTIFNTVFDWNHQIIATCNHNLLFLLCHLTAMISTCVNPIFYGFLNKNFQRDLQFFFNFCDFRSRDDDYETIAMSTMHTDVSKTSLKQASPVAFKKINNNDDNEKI
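Test system: HEK293 cells co-expressing NPY Y1 receptor and cyclic-nucleotide gated channel; Also added: NPY (25 nM), isoproterenol (1 µM), Ro 20-1724 (25 µM); Compound dosing: one concentration, 3.6 µM, in 0.4% DMSO; Timing: dye 3 h, compound 60 min room temperature, stimulation 45 min; Technique: Membrane-potential fluorescent dye readout.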
Calpain2 inh: calpain II (pig) inhibition | purified calpain II, fluorogenic peptide substrate, 30 min | inhibition, % at 16 µM | actives 0.37% (n = 220,000) | AID 1236;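 active means inhibition above about 50%, limit read from the data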
NPY-Y2 antag: blocks the human neuropeptide Y Y2 receptor | P49146 | NPY-Y2 expressing cells, antagonist mode | inhibition, % at 2.7 µM | actives 0.99% (n = 140,000); in the data active means inhibition above about 17%;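 further: 0% = vehicle with agonist challenge and 100% = reference antagonist with challenge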
NPY-Y2 PAM-ag: potentiates or activates human NPY-Y2 receptor. cells expressing NPY-Y2, potentiator/agonist read-out. actives 0.45% (n = 220,000). P49146. AID 1359. activation, % at 3.6 µM; in the data active means activation above about 27%;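 further: cells stimulated with NPY near EC25 plus isoproterenol at EC100; 0% = vehicle plus submaximal agonist and 100% = vehicle plus saturating agonist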
NPY1 pot ag: potentiates or activates human NPY-Y1 receptor; P25929; NPY-Y1 expressing cells, potentiator/agonist activation; activation, % at 3.6 µM; actives 0.37% (n = 220,000); AID 1304; in the data active means activation above about 33%, passing the limit was not always enough;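 further: cells stimulated with NPY at EC10 then isoproterenol at EC100; 0% = low agonist plus stimulus and 100% = saturating agonist plus stimulus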
TbHK1 inh: T. brucei hexokinase 1 inhibition. recombinant TbHK1, G6PDH-coupled NADH A340. inhibition, % at 10 µM. actives 0.11% (n = 220,000). AID 1430;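 active means inhibition of 50% or more in the single-dose primary screen; inactive means inhibition below 50%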
* hit, by the source's call; i = inactive; x = no result shown. Hits are enriched below; roughly 2.3% of the tested compounds scored in any of these assays.

SMILES	NPY Y1 blocker	Calpain2 inh	NPY-Y2 antag	NPY-Y2 PAM-ag	NPY1 pot ag	TbHK1 inh
CN1CCN(c2ccc(NC(=O)c3ccc(-c4ccc(Br)cc4)o3)cc2)CC1	0	-24	x	32*	41*	-24
Cc1noc(C)c1COC(=O)C(c1ccccc1)c1ccccc1	0	58*	x	-1	4	2
Cc1ccn2c(Nc3ccccc3)c(-c3ccccn3)nc2c1	11	5	x	-4	0	3
Cc1cc(Nc2cccc(F)c2)nc(-c2ccccc2O)n1	-9	-148	-5	42*	40*	-1
COc1ccc(C(=O)C[n+]2cc(-c3ccc(OC)cc3)n3c2CCCC3)cc1	1	-12	x	-1	4	10
COc1cc(C(C(=O)NC2CCCCC2)N(Cc2cccs2)C(=O)Cc2c[nH]c3ccccc23)cc(OC)c1OC (configuration not stated)	3	-101	9	32*	5	-2
c1ccc(-c2csc(-n3cccn3)n2)cc1	-1	-3	x	2	5	-4
Cc1cc(C(F)(F)F)nc(NCc2cccnc2)n1	0	-16	5	7	-37	79*
CCC(c1nnnn1Cc1ccco1)N1CCN(c2cc(Cl)ccc2C)CC1 (configuration not stated)	27*	-4	28*	-12	-28	0
Cc1cc(Br)ccc1SCC(=O)OCC(=O)c1c(N)n(C)c(=O)n(C)c1=O	x	77*	x	-2	-16	-11
CCc1ccccc1NC(=O)CN1C(=O)C2CCCN2c2ncc(Cl)cc21 (configuration not stated)	33*	-19	23*	-33	-7	-15
CC[n+]1c(/C=C(\C)SC)sc2ccccc21	-4	24	2	-1	10	-24
COc1ccc(N2C(=S)NC3c4cc(Cl)ccc4OC2(C)C3C(=O)N(C)C)cc1 (configuration not stated)	-6	29	x	19	32	-7
COc1cccc(C(=O)Nc2cccc(-c3nnc(-c4ccco4)o3)c2)c1	0	56*	4	-7	-6	0
CC1CCC(C(C)C)C(OC(=O)Cn2c(-c3ccc(F)cc3)[n+](C)c3ccccc32)C1 (configuration not stated)	61*	-14	46*	-11	-47	6
COc1ccc(N2CCc3c(C)nc4c(OC)cc(OC)cc4c32)c(OC)c1	44*	-41	25*	-10	-15	-15
CCOC(=O)C1(CCOc2ccccc2)CCN(Cc2cccc3nonc23)CC1	8	5	x	-9	3	-5
Cc1ccc2nc(NC(=O)COC(=O)c3ccco3)sc2c1	-5	13	2	13	-7	-7
Nc1n[nH]c(N)c1N=Nc1ccccc1	0	0	x	23	26	-25
Cc1ccc(S(=O)(=O)NC(C)(C)CN2CCC(Cc3ccccc3)CC2)cc1	x	31	x	-21	-14	6
CCCCn1nc(CC(=O)NCCN(CC)CC)c2ccccc2c1=O	x	8	x	-4	26	-6
O=C(CN1C2=NCCN2c2ccccc21)C12CC3CC(CC(C3)C1)C2	67*	-3	49*	-33	-97	4
COC(=O)c1ccccc1NS(=O)(=O)c1ccc(Cl)nc1	1	-19	x	4	3	0
CCOC(=O)CSc1nc2c(sc(=S)n2Cc2ccco2)c(=O)n1-c1ccccc1	60*	-50	36*	-38	-50	-30
Cc1ccc(-c2nc(NCc3ccco3)c3ccccc3n2)cc1	2	61*	1	10	-17	3
SMILES	NPY Y1 blocker	Calpain2 inh	NPY-Y2 antag	NPY-Y2 PAM-ag	NPY1 pot ag	TbHK1 inh
CCOc1ccc(C2CC(c3ccccc3C)n3ncnc3N2)cc1 (configuration not stated)	21*	2	24*	-12	-13	-1
Cc1ccccc1CCNC(=O)C1CCN(S(=O)(=O)c2ccc(-n3cnnn3)cc2)CC1	-1	-13	0	0	13	-5
Cc1ccc(C(=O)COc2cc(C)nc3nncn23)cc1	x	0	x	6	5	-7
CC(C)NC[C@H](O)COc1cccc2[nH]ccc12	x	-12	x	x	x	-9
C(=C\c1ccccc1)/C=N/N1CCN(Cc2ccccc2)CC1	8	50*	x	-21	8	-4
CCCn1nnnc1NC(=O)COc1ccc(Cl)c(C)c1	8	16	5	-10	-31	9
O=C(O)CCC(=O)c1ccc2c(c1)OCCO2	29*	10	18*	-26	-39	-4
CCOc1ccc(C(=O)NN2C(=S)NC(C)(C)C=C2C)cc1	x	-14	x	4	8	-5
Cc1ccc2nc(NC(=O)CN(C)S(=O)(=O)c3ccc(Br)s3)sc2c1	-2	-36	2	6	-6	4
O=C(NC1CCCCCCC1)C1c2ccccc2C(=O)N1Cc1cccs1 (configuration not stated)	33*	13	31*	-2	-28	-1
FC(F)(F)COc1nc(N2CCOCC2)nc(N(c2ccccc2)c2ccccc2)n1	21*	14	20*	-8	-21	-5
O=C(CN1C(=O)C2CC=CCC2C1=O)Nc1nnc(SCc2c(Cl)cccc2Cl)s1 (configuration not stated)	3	-42	5	6	-1	0
CCN1CCN(C(c2cccs2)C(C)NS(=O)(=O)c2ccccc2)CC1 (configuration not stated)	3	57*	x	-4	-1	4
CN(C1=C(N2CCCCC2)C(=O)c2ccccc2C1=O)c1ccccc1	-5	11	-14	37*	44*	2
CC(=O)c1ccc(Sc2nnc(C)s2)c([N+](=O)[O-])c1	5	12	x	-9	12	-6
CC1(C)CC(=O)C(C=NCC2CCN(C(=O)Nc3ccc(Cl)c(Cl)c3)CC2)=C(O)C1	-1	16	1	3	9	-5
CCOC(=O)C1CCCN(CC(O)COc2ccc(OC)cc2C(C)(C)C)C1 (configuration not stated)	-5	19	2	49*	41*	-6
CCCCSc1nnc2c(n1)OC(C(=O)c1ccccc1)Nc1ccccc1-2 (configuration not stated)	7	65*	3	8	-10	-4
O=c1c2ccccc2nc(SCc2ccccc2)n1Cc1ccco1	-2	1	2	-8	-7	9
COC(=O)CSc1nc2ccc(NC(=O)c3ccccc3C(=O)N3CCOCC3)cc2s1	-16	6	2	95*	109*	-11
CCc1ccc2c(c1)C(c1ccc([N+](=O)[O-])cc1)=NNC(c1ccc(C)cc1)=N2	3	61*	1	1	19	25
